Assay results taken from PMC3321094 (Nature, 2012).
Numbering of substitutions follows the chain as printed. Names and notes keep the numbering of the source. One block for each molecule: values may come before it. Where no end group is shown, it is not given here.

Key:
[1] = target: T1, Histone H4K20me2 peptide 14-25 (Homo sapiens, UniProt P62805); assay: ITC
T1 chain: GGAKRHRK(Me2)VLRD

[2] = target: T2, Histone H4K20me3 peptide 14-25 (Homo sapiens, UniProt P62805); assay: ITC
T2 chain: GGAKRHRK(Me3)VLRD

[3] = system: ORC components (ORC2, ORC3 and ORC5); assay: Affinity purification of FLAG-ORC1 complexes from HT1080 cells; type: cell-based, human; conditions: vs wild-type ORC1, Western blot
WI38 cells = assay: Cell-cycle profile of WI38 cells by flow cytometry; type: cell-based, human; conditions: WI38 primary fibroblast, relative to wild-type hORC1
In short: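 WI38 cells transiently expressing GFP plus wild-type ORC1 or an H4K20me2-binding-pocket point mutant (Y64A or W88A). Cell-cycle profile determined by flow cytometry, gating on GFP-positive cells so that only transfected cells are scored. Percentage of cells in each cell-cycle phase and the S/G1 ratio are calculated per transfection. Two experiments, s.d. reported.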

[4] = system: ORC components (ORC2, ORC3 and ORC5); assay: Affinity purification of FLAG-ORC1 complexes from U2OS cells; type: cell-based, human; conditions: vs wild-type ORC1, Western blot
chromatin = assay: Small-scale biochemical fractionation: ORC chromatin association; type: cell-based, human; conditions: cells stably expressing ORC1 protein, in comparison to hORC1; Western blot

B3: hORC1Y64A: H4K20me2-binding pocket mutant Y64A of human ORC1 (protein, UniProt Q13415 1-861, looked up, variant Y64A)
Origin recognition complex …: MAHYPTRLKTRKTYSWVGRPLLDRKLHYQTYREMCVKTEGCSTEIHIQIGQFVLIEGDDDENPAVAKLLELFEDDSDPPPKKRARVQWFVRFCEVPACKRHLLGRKPGAQEIFWYDYPACDSNINAETIIGLVRVIPLAPKDVVPTNLKNEKTLFVKLSWNEKKFRPLSSELFAELNKPQESAAKCQKPVRAKSKSAESPSWTPAEHVAKRIESRHSASKSRQTPTHPLTPRARKRLELGNLGNPQMSQQTSCASLDSPGRIKRKVAFSEITSPSKRSQPDKLQTLSPALKAPEKTRETGLSYTEDDKKASPEHRIILRTRIAASKTIDIREERTLTPISGGQRSSVVPSVILKPENIKKRDAKEAKAQNEATSTPHRIRRKSSVLTMNRIRQQLRFLGNSKSDQEEKEILPAAEISDSSSDEEEASTPPLPRRAPRTVSRNLRSSLKSSLHTLTKVPKKSLKPRTPRCAAPQIRSRSLAAQEPASVLEEARLRLHVSAVPESLPCREQEFQDIYNFVESKLLDHTGGCMYISGVPGTGKTATVHEVIRCLQQAAQANDVPPFQYIEVNGMKLTEPHQVYVQILQKLTGQKATANHAAELLAKQFCTRGSPQETTVLLVDELDLLWTHKQDIMYNLFDWPTHKEARLVVLAIANTMDLPERIMMNRVSSRLGLTRMCFQPYTYSQLQQILRSRLKHLKAFEDDAIQLVARKVAALSGDARRCLDICRRATEICEFSQQKPDSPGLVTIAHSMEAVDEMFSSSYITAIKNSSVLEQSFLRAILAEFRRSGLEEATFQQIYSQHVALCRMEGLPYPTMSETMAVCSHLGSCRLLLVEPSRNDLLLRVRLNVSQDDVLYALKDE
efficiency of affinity purification of ORC2, ORC3 and ORC5 [3]: equal to that observed with the wild-type protein
S phase population (WI38 cells): decreased S phase population
S/G1 ratio (in words) (WI38 cells): lower S/G1 ratio
efficiency of affinity purification of ORC2, ORC3 and ORC5 [4]: equal to that observed with the wild-type protein
ORC1 enrichment at chromatin (chromatin): considerably reduced

B4: hORC1W88A: H4K20me2-binding pocket mutant W88A of human ORC1 (protein, UniProt Q13415 1-861, looked up, variant W88A)
Origin recognition complex …: B3 Origin recognition complex … with A64Y, W88A
efficiency of affinity purification of ORC2, ORC3 and ORC5 [3]: equal to that observed with the wild-type protein
S phase population (WI38 cells): decreased S phase population
S/G1 ratio (in words) (WI38 cells): lower S/G1 ratio
efficiency of affinity purification of ORC2, ORC3 and ORC5 [4]: equal to that observed with the wild-type protein
ORC1 enrichment at chromatin (chromatin): considerably reduced

Continued, values first:

Kd [1]: 9.6 µM
B1: ORC1 BAH domain (mORC1BAH) 9-170 (protein)
chain: KTRQTFSWVGRPLPNRKQFQQMYREICMKINDGSEIHIKVGQFVLIQGEDNKKPYVAKLIELFQNGAEVPPKKCARVQWFVRFLEIPVSKRHLLGRSPPAQEIFWYDCSDWDNKINVETIIGPVQVVALAPEEVIPVDQKSEETLFVKLSWNKKDFAPLPPE

Kd [2]: 40 µM
B2: ORC1 BAH domain (hORC1BAH) 1-185 (protein)
chain: MAHYPTRLKTRKTYSWVGRPLLDRKLHYQTYREMCVKTEGCSTEIHIQIGQFVLIEGDDDENPYVAKLLELFEDDSDPPPKKRARVQWFVRFCEVPACKRHLLGRKPGAQEIFWYDYPACDSNINAETIIGLVRVIPLAPKDVVPTNLKNEKTLFVKLSWNEKKFRPLSSELFAELNKPQESAAK
